The source made the active and inactive calls. The rule behind the calls is not given here.
Experiments:
Rattus norvegicus [1] = assay: (§1) Anti-hepatitis activity in ANIT-induced Sprague-Dawley rat model of liver injury assessed as reduction in serum alanine aminotransferase level at 3.125 to 25 mg/kg, po administered 30 mins prior to ANIT challenge and subsequent dosing at 8, 22, 32, and 46 hrs post ANIT challenge and measured 48 hrs post ANIT challenge; assay type: functional, organism-based
Method in brief: (§2)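 ANIT (50 mg/kg ip, olive oil) cholestatic liver injury in male SD rats, 6 per group. Oral or ip dosing (UDCA 100 mg/kg po in CMC-Na) at 30 min before and 8, 22, 32 and 46 h after ANIT. Serum collected at 48 h from the abdominal aorta; ALT and AST activities measured with kits.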

Rattus norvegicus [2] = assay: (§3) Anti-hepatitis activity in ANIT-induced Sprague-Dawley rat model of liver injury assessed as reduction in hepatocellular edema at 3.125 to 25 mg/kg, po administered 30 mins prior to ANIT challenge and subsequent dosing at 8, 22, 32, and 46 hrs post ANIT challenge and measured 48 hrs post ANIT challenge by H and E staining-based assay; assay type: functional, organism-based
Method in brief: (§4)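 ANIT 50 mg/kg ip liver-injury model in male SD rats, 6 per group. Oral or ip treatment at 30 min before and 8, 22, 32 and 46 h after ANIT. Liver excised at 48 h, fixed in 4% formalin, stained with H&E, and examined microscopically for hepatocellular edema and necrosis.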

[3] = AUC (0 to t) in Beagle dog assessed as JBP485 level at 12 mg/kg equiv of JBP485 administered orally by UPLC-MS/MS analysis; assay type: ADME, organism-based, Canis lupus familiaris; conditions: in vivo, po
Method in brief: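 Male beagle dogs, 2 years old, 8-10 kg, n=6. Single oral dose of 12 mg/kg (prodrug dosed as JBP485 equivalent) given in aqueous solution. Jugular venipuncture blood taken at 0.167-8 h into sodium heparin tubes. Plasma JBP485 measured by UPLC-MS/MS; AUC0-t and Cmax from the concentration-time profiles.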

[4] = Tmax in Beagle dog assessed as JBP485 level at 12 mg/kg equiv of JBP485 administered orally by UPLC-MS/MS analysis; assay type: ADME, organism-based, Canis lupus familiaris; conditions: in vivo, po
Method in brief: (§5)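 Male beagle dogs, 2 years old, 8–10 kg, dosed orally at 12 mg/kg (prodrug calculated as JBP485) in aqueous solution. Jugular blood taken 0.167–8 h into heparin, centrifuged, plasma JBP485 by UPLC-MS/MS; n=6.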

[5] = Tmax in Sprague-Dawley rat assessed as JBP485 level at 100 mg/kg, po by LC-MS/MS analysis; assay type: ADME, organism-based; conditions: in vivo
Method in brief: (§6)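 Male SD rats (200–250 g) fasted 12 h, given JBP485 or prodrug (calculated as JBP485) orally at 12 or 100 mg/kg. Jugular blood sampled 0.083–10 h, plasma JBP485 by UPLC-MS/MS; n=6.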

Rattus norvegicus [6] = assay: as §3, with “at 6.25” for “at 3.125”, “to 12.5” for “to 25”, “mg/kg, ip” for “mg/kg, po”; assay type: functional, organism-based; method in brief: as §4
Rattus norvegicus [7] = assay: as §1, with “aspartate” for “alanine”, “6.25” for “3.125”; assay type: functional, organism-based; method in brief: as §2
[8] = AUC (0 to t) in Sprague-Dawley rat at 12 mg/kg, po by UPLC-MS/MS analysis; assay type: ADME, organism-based; conditions: in vivo
Method in brief: (§7)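 Male SD rats, 200-250 g, fasted 12 h with water, n=6. Oral dose of 12 mg/kg as JBP485 equivalent; dose-effect arms at 12 and 100 mg/kg. JBP485 given iv at 6 mg/kg as the reference. Jugular blood taken at 0.083-10 h. Plasma JBP485 by UPLC-MS/MS. Absolute F = (AUCpo×Div)/(AUCiv×Dpo)×100%, using AUC0-t.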

[9] = Tmax in Sprague-Dawley rat assessed as JBP485 level at 12 mg/kg, po by LC-MS/MS analysis; assay type: ADME, organism-based; conditions: in vivo; method in brief: as §6
[10] = Cmax in Sprague-Dawley rat at 12 mg/kg, po by UPLC-MS/MS analysis; assay type: ADME, organism-based; parameters: dose 12 mg/kg, route oral; conditions: in vivo; method in brief: as §7
[11] = Terminal half-life in Sprague-Dawley rat at 12 mg/kg, po by UPLC-MS/MS analysis; assay type: ADME, organism-based; conditions: in vivo, read-out: beta t1/2 (converted)
Method in brief: (§8)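 Fasted male SD rats (200–250 g), oral 12 mg/kg (prodrugs calculated as JBP485). Jugular blood 0.083–10 h, centrifuged, plasma JBP485 by UPLC-MS/MS; n=6.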

[12] = AUC (0 to t) in Sprague-Dawley rat assessed as JBP485 level at 12 mg/kg, po by LC-MS/MS analysis; assay type: ADME, organism-based; conditions: in vivo; method in brief: as §7
[13] = Terminal half life in Beagle dog at 12 mg/kg, po by UPLC-MS/MS analysis; assay type: ADME, organism-based, Canis lupus familiaris; conditions: in vivo, read-out: beta t1/2 (converted); method in brief: as §5
Rattus norvegicus [14] = assay: as §1, with “6.25” for “3.125”; assay type: functional, organism-based; method in brief: as §2
Rattus norvegicus [15] = assay: Anti-hepatitis activity in ANIT-induced ip dosed Sprague-Dawley rat model of cholestasis assessed as reduction in serum total bilirubin level administered 30 mins prior to ANIT challenge and subsequent dosing at 8, 22, 32, and 46 hrs post ANIT challenge and measured 48 hrs post ANIT challenge; assay type: functional, organism-based
Method in brief: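 Male SD rats, 6 weeks old, fasted 12 h, 6 per group. Cholestasis induced by ANIT 50 mg/kg ip in olive oil. Test agents were given in water; UDCA 100 mg/kg was given orally in CMC-Na. Dosing at 30 min before and 8, 22, 32 and 46 h after ANIT. Serum taken from the abdominal aorta under chloral hydrate anesthesia at 48 h; total bilirubin measured with an assay kit.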

[16] = AUC (0 to t) in Sprague-Dawley rat assessed as JBP485 level at 100 mg/kg, po by LC-MS/MS analysis; assay type: ADME, organism-based; conditions: in vivo; method in brief: as §7
Rattus norvegicus [17] = assay: as §3, with “liver necrosis” for “hepatocellular edema”, “6.25” for “3.125”; assay type: functional, organism-based; method in brief: as §4
[18] = Tmax in Sprague-Dawley rat at 12 mg/kg, po by UPLC-MS/MS analysis; assay type: ADME, organism-based; conditions: in vivo; method in brief: as §8

In the case of `CC(C)[C@H](N)C(=O)OC[C@@H]1NC(=O)[C@@H]2C[C@@H](O)CN2C1=O`, the Activity (Rattus norvegicus [1]) is reported as “Active”, the Activity (Rattus norvegicus [2]) is reported as “Active” and the AUCt [3] is reported as 233.25 nM/ml.hr. For the same molecule, the Tmax [4] was 0.58 h.

For `O=C1N[C@@H](CO)C(=O)N2C[C@H](O)C[C@@H]12`, the Tmax [5] was 1.5 h, the Activity (Rattus norvegicus [6]) was “Active” and the Activity (Rattus norvegicus [7]) was “Active”. The AUCt [8] was 81.4 nM/ml.hr, the Tmax [9] was 1.25 h and the Cmax [10] was 27.8 µM. For the same molecule, the half-life [11] was 2.12 h, the AUCt [12] was 81.4 nM/ml.hr and the half-life [13] was 5.23 h. For the same molecule, the Activity (Rattus norvegicus [14]) was “Active”, the Activity (Rattus norvegicus [15]) was “Dose-dependent effect” and the AUCt [16] was 324 µM·h. The Activity (Rattus norvegicus [17]) was “Active” and the Tmax [18] was 1.25 h.

From ChEMBL document CHEMBL4373712, “Bioactivatable Pseudotripeptidization of Cyclic Dipeptides To Increase the Affinity toward Oligopeptide Transporter 1 for Enhanced Oral Absorption: An Application to Cyclo(l-Hyp-l-Ser) (JBP485)” (J Med Chem, 2019)
